For two compounds, IC50, Kd and Km results are on record in publication PMC11822521 (ACS Omega, 2025).

Test [1] concerns the target T1, VHR (Homo sapiens, UniProt P51452). The experiment in a line: VHR dose–response inhibition assay with OMFP substrate. Type of test: biochemical. The method in brief:
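Ten-point curves, 100 μM to 5 nM final, in triplicate, with DMSO vehicle. Human His8-VHR (2.5 nM final) in pH 6 Bis-tris buffer with DTT and Tween-20 was preincubated with compound 20 min at room temperature. Reaction started with OMFP (6 μM final) and read at ex 485/em 535 nm for 10 min. Slopes were normalized to no-enzyme and vehicle controls and fitted to a four-parameter variable-slope model.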

Test [2] concerns the target T1, VHR. Description: Isothermal titration calorimetry. Type of test: binding. As to conditions: dissociation constant (KD), ITC; mean of two independent experiments ± SEM. In a few lines:
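Run at 25 °C on full-length human VHR (His8-tagged, E. coli-expressed, Ni-NTA purified). Protein was 60–285 μM in PBS with 5% DMSO in the cell. Test compound (0.3–5 mM in the same buffer) was added as 20 injections of 6 μL. Baseline came from compound injected into buffer alone. KD was the mean of two independent runs.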

Test [3] deals with T1, VHR. Description: Michaelis–Menten kinetic assay of VHR with OMFP. The format is biochemical. The conditions noted are these: read-out: Michaelis–Menten constant (Km); OMFP as substrate of VHR. The method in brief: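 Full-length human His8-VHR expressed in E. coli, fixed at 2.5 nM, with OMFP titrated. Enzyme preincubated 20 min at room temperature, then substrate added. Fluorescence (ex 485/em 535 nm) read kinetically for 10 min. Initial velocities were background-corrected against no-enzyme wells and fitted to the Michaelis–Menten equation.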

T1 sequence (P51452 whole entry): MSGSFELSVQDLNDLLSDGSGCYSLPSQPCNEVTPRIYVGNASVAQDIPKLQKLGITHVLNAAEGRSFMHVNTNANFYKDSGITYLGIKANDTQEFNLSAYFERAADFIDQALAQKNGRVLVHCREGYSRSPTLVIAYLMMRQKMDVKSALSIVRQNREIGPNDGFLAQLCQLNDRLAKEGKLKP

Take `O=P(O)(O)C(F)(F)c1cccc(-c2cccc(-c3cscn3)c2)c1` [SBP-4929, (Difluoro(3′-(thiazol-4-yl)-[1,1′-biphenyl]-3-yl)methyl)phosphonic Acid]: in test [1], the IC50 was found to be 4.1 ± 1.8 µM. The same compound gave a Kd in test [2] of 7.6 ± 0.2 µM.

As to `COc1ccc2c(c1)Oc1cc(OP(=O)(O)O)ccc1C21OC(=O)c2ccccc21` (stereo not drawn) [OMFP, 3-O-methylfluorescein phosphate], in test [3], the Michaelis constant (Km) stood at 5.4 µM.
